# NTR1 ag: NTR1 (human) agonism; NTR1-U2OS beta-arrestin-GFP spot imaging, agonist mode; P30989; activation, % at 20 µM; 0.17% of 330,000 active;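 active = activation at or above 40% of the spot to cytoplasm intensity ratio, with at least 20 cells analyzed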;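 note: 0% = DMSO without peptide and 100% = 100 nM NTR1 peptide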
# CHO parental Ca: counter-screen for OX1R antagonists: effect in parental CHO cells | parental CHO-K1, ATP-induced calcium, Fluo-8 fluorescence | inhibition, % at 5.6 µM | 0.63% of 330,000 active;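 active = inhibition above that plate's mean sample inhibition plus 3 SD, cut at about 26% in these data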;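 note: 0% = ATP-challenged DMSO wells and 100% = DMSO wells without ATP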
#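 Measured by: calcium-sensitive Fluo-8 fluorescence / Test system: CHO parental line / Controls: ATP-challenged DMSO wells low, unchallenged DMSO wells high / Measure: % inhibition / Compound: single nominal dose of 5.6 µM per compound / Replicates: single well per compound, no replicates / Reagent: ATP as calcium-mobilizing challenge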
# TAAR1 ag: agonists of human TAAR1; Q96RJ0; activation, % at 3 µM; 0.99% of 360,000 active; CHO RD-HGA16 TAAR1, Fluo-8 calcium fluorescence; vehicle wells 0%, saturating PEA agonist 100%;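 active = activation above the mean activation of all test compounds in the run plus 3 SD, cut at about 38% in these data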
# Target sequence (Q96RJ0 whole entry, looked up): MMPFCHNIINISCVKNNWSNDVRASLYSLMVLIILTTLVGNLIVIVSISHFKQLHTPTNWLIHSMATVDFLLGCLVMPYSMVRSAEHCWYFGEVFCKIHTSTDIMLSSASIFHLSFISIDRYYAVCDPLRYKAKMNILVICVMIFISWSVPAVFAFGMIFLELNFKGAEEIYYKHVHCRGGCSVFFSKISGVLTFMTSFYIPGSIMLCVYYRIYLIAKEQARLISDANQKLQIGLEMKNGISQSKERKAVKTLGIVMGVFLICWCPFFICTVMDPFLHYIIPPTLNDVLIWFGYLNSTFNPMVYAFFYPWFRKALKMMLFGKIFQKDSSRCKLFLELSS
#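 Repeats: no replicates (n 1) | Material: CHO-derived RD-HGA16 cells with stable Gα16 and human TAAR1 | Technique: Kinetic Fluo-8 calcium fluorescence | Schedule: 17-24 h seeding, 75 min 37 °C dye, 30 min RT | Evaluation: % activation from peak over basal fluorescence ratio, DMSO-to-PEA scaled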
# TAAR1 antag: human TAAR1 antagonism. Q96RJ0. CHO RD-HGA16 TAAR1, Fluo-8 calcium fluorescence, antagonist. inhibition, % at 3 µM. 1.5% of 360,000 active;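 active = inhibition above a per-plate cutoff, the mean inhibition of test compounds on that plate plus 3 SD, cut at about 49% in these data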;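 note: 0% = DMSO plus EC80 beta-PEA response and 100% = DMSO alone without agonist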
#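 Assay system: CHO-derived RD-HGA16 cells stably expressing human TAAR1 plus Gα16. Timing: 140 s kinetic read after compound, 140 s after agonist. Technique: kinetic Fluo-8 calcium fluorescence measurement. Measure: % inhibition of agonist calcium response.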
# OX1R antag-1: blocks the human orexin 1 receptor; inhibition, % at 6.6 µM; 1.8% of 330,000 active; OX1R-expressing cells, FRET antagonist read-out; O43613; in the data active = inhibition mostly above about 38%, no sharp cut-off; inactive = mostly below about 40%;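 note: 0% = agonist challenge alone and 100% = reference antagonist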
# OX1R antag-2: human HCRTR1 antagonism. O43613. CHO/OX1R cells, Fluo-8 calcium fluorescence, orexin A. inhibition, % at 5 µM. 0.43% of 330,000 active. AID 434989;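 active = inhibition above its plate's threshold, mean inhibition of all tested compounds on the plate plus 3 SD, cut at about 37% in these data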;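 note: 0% = orexin A challenge wells and 100% = SB-334867-A antagonist wells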
# OX1R HTRF confirm: OX1R (human) antagonism, HTRF confirmed. 49% of 1,800 active. OX1R-expressing cells, HTRF antagonist assay. inhibition, % at 6.6 µM. shares compounds with OX1R antag-1; in the data active = inhibition above about 55%;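 note: CHO cells expressing OX1R stimulated with orexin A at about EC80; 0% = agonist challenge alone and 100% = reference antagonist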
# CHO-K1 HTRF cnt: signal in parental CHO-K1 cells, OX1R antagonist counter-screen | shares compounds with OX1R antag-1 | HTRF counterscreen | inhibition, % at 6.6 µM | 48% of 1,800 active; in the data active = inhibition above about 17%;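 note: 0% = agonist challenge with vehicle and 100% = vehicle alone without agonist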
# * marks the source's active call; other numbers are inactive results; . = no result shown. This is a sample that favours compounds with a hit; in the whole collection about 4% have one here.
SMILES,NTR1 ag,CHO parental Ca,TAAR1 ag,TAAR1 antag,OX1R antag-1,OX1R antag-2,OX1R HTRF confirm,CHO-K1 HTRF cnt
CCOc1ccc(NC(=O)CN2C(=O)S/C(=C/c3cccn3C)C2=O)cc1,-1,-11,3,16,44,-1,.,.
NC(=O)c1cccc2cc3ccccc3cc12,0,-18,15,10,77*,4,26,15
Cc1cc(NC(=O)NN2CCOCC2)nn1-c1c(Cl)cc(Cl)cc1Cl,0,-5,2,3,11,-25,.,.
O=C(NC1=C(Nc2ccc(Cl)cc2)C(=O)c2ccccc2C1=O)c1ccccc1,0,-27,8,26,56,-11,.,.
O=C(Nc1ccc(F)cc1)c1cccc(N2C(=O)C3C4CCC(C4)C3C2=O)c1 (stereo not drawn),0,-14,5,2,-3,-17,.,.
CCCNC(=O)C[C@@H]1C[C@@H]2c3cc(NS(=O)(=O)c4ccc(OC)cc4)ccc3O[C@@H]2[C@@H](CO)O1,.,.,3,-9,.,.,.,.
Cc1ccc(C)c(NC(=O)C2CCN(C(=O)c3cccs3)CC2)c1,-2,-8,0,0,6,-8,.,.
COc1cccc(CNC(=O)[C@H]2CCCN2C(=O)[C@H]2CCCN2C(=O)c2cccc(F)c2)c1,.,.,0,-13,.,.,.,.
Cc1nn(CCCC(=O)NC(C)c2ccccc2)c(=O)c2nn(-c3ccccc3)c(C)c12 (stereo not drawn),0,-25,2,-16,-1,-8,.,.
O=C(CN1C(=O)S/C(=C/c2cccnc2)C1=O)N1CCOCC1,-1,-5,4,8,112*,-10,49,72*
CCN1CCN(C(=O)c2cc3cc4cc(OC)ccc4nc3s2)CC1,-1,-9,3,-3,110*,-16,11,0
CN(C)CCCNc1ccc(-c2nn(C)c(=O)c3ccccc23)cc1[N+](=O)[O-],-1,-9,1,13,118*,-12,31,40*
CC/C(C)=N/NC(=O)c1[nH]c2ccc(C)cc2c1-c1ccccc1,-1,-21,-1,-13,93*,-27,16,0
CCNC(=O)c1ccc2c(c1)S(=O)(=O)c1ccccc1C2=O,3,-21,1,9,189*,-16,49,67*
O=C(NCCN1CCOCC1)c1cc(Sc2ccccc2Cl)nc2ccccc12,2,-16,5,6,91*,19,90*,3
O=C1CCC(C(=O)NCCN2C(=O)S/C(=C\c3cccnc3)C2=O)=NN1,0,11,1,-17,106*,-1,44,59*
CC(=O)Nc1ccc2oc(-c3ccccc3Br)nc2c1,-1,-10,4,14,78*,3,42,0
O=C(Nc1ccc2nccnc2c1)c1cnccn1,-1,-10,0,4,132*,-3,42,70*
c1ccc2nc3c(nc2c1)[nH]c1ccccc13,-1,4,4,-10,82*,-3,72*,-1
Cc1cccc(-c2nnc(-c3ccc4ccccc4c3)o2)c1,.,.,2,9,.,.,.,.
Cc1ccc2nsnc2c1NC(=O)c1ccc([N+](=O)[O-])cc1,0,-3,1,-3,38,-12,.,.
CCn1c(/C=C/c2cc[n+](C)cc2)nc2ccccc21,0,-3,2,-7,78*,11,48,59*
Cc1cccc(NC(=O)c2cn(-c3ccccc3)nc2-c2ccccc2)c1,1,-10,-1,27,9,-22,.,.
COC(=O)[C@H]1C[C@@H]1[C@H](NS(=O)(=O)c1ccc2ccccc2c1)c1ccccc1,2,-32,9,7,79*,-6,36,3
Clc1ccc(N/N=C/c2cccnc2)cc1,0,-19,26,-1,7,-15,.,.
SMILES,NTR1 ag,CHO parental Ca,TAAR1 ag,TAAR1 antag,OX1R antag-1,OX1R antag-2,OX1R HTRF confirm,CHO-K1 HTRF cnt
Cc1cc(Oc2cccnc2)ccc1NC(=O)Cc1c[nH]c2ccccc12,.,.,1,7,.,.,.,.
COCCNC(=O)C(c1ccc(Cl)cc1)N(Cc1ccco1)C(=O)CCC(=O)Nc1ccccn1 (stereo not drawn),-3,-16,1,-3,82*,9,58*,3
N#Cc1cc2[nH]c3ccccc3c2[n+](-c2ccc([N+](=O)[O-])cc2)c1N,2,-5,1,-25,124*,4,32,38*
COc1ccc2nc(NC(=O)C3CCCN3S(=O)(=O)c3ccc(C)cc3)sc2c1 (stereo not drawn),1,-7,3,-11,80*,11,50,7
CC(=O)Nc1ccc(S(=O)(=O)/N=C2\C(=O)c3ccccc3C([O-])=C2n2cc[n+](-c3ccccn3)c2)cc1,2,-4,-1,-10,144*,-10,35,38*
O=C(Nc1ccc2nc(-c3cccs3)[nH]c2c1)c1cccs1,0,-4,17,25,93*,10,25,0
COc1ccc(NC(=O)c2cc(C3CC3)nc3c2cnn3C(C)C)cc1OC,0,-17,2,-5,8,-34,.,.
O=C(COc1ccccc1)N/N=C/c1ccc([N+](=O)[O-])o1,3,0,2,5,53,-7,.,.
COC(=O)C1=C(C)C(c2ccc(OC)cc2OC)NC(=O)N1 (stereo not drawn),0,-2,10,-17,14,-20,.,.
CN(C)CCC1CCN(c2cc(C#N)c(C#N)cc2[N+](=O)[O-])CC1,0,-16,1,-13,118*,-11,53,54*
CCCCn1c(N)c(N(CC)C(=O)c2ccc3c(c2)S(=O)(=O)c2ccccc2C3=O)c(=O)[nH]c1=O,3,-2,4,-14,85*,-3,23,18*
O=C(CCS(=O)(=O)c1cccc2nonc12)N1CCN(c2ccc(F)cc2)CC1,0,-3,0,11,97*,-10,27,24*
COCC(C)NC(=O)c1ccc2c(c1)S(=O)(=O)c1ccccc1C2=O (stereo not drawn),-1,-4,2,0,109*,-4,50,55*
O=C(COC(=O)COc1ccc(Cl)cc1Br)NC1CC1,2,-4,2,-13,5,-14,.,.
COC(=O)C1=C(C)N(Cc2ccccc2C(F)(F)F)C(=NCc2ccc(C(F)(F)F)cc2)NC1c1cccc(F)c1 (stereo not drawn),.,.,9,-24,.,.,.,.
CN(C)S(=O)(=O)c1cccc(N=C2NN=C(c3ccccc3)CS2)c1,.,0,1,-5,14,1,.,.
Cc1cc(N2CCN(CC(C)(C)O)C[C@@H]2C)ccc1N1CCN(Cc2ccccc2)[C@@H](C)C1,.,.,2,-36,.,.,.,.
COCc1[nH]nc2c1C(c1cccc(C(F)(F)F)c1)NC2=O (stereo not drawn),.,.,1,-4,.,.,.,.

# High-throughput results from PubChem.
